Bioassay records as filed in PubChem BioAssay.
ASAP1 inh: blocks human ASAP1-stimulated Arf1 GTP hydrolysis; Q9ULH1; GDP FP detection; inhibition, % at 16.5 µM; 0.19% of 360,000 active; AID 624377; in the data active means inhibition above about 25%
PAFAH2 inh: inhibitors of human PAFAH2. Q99487. recombinant PAFAH2, FP-rhodamine activity probe, fluorescence polarization. inhibition, % at 3.39 µM. 0.99% of 340,000 active;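 active means inhibition above the mean over all tested compounds plus 3 SD, cut at about 30% in these data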;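 further: inhibitors block probe labeling of enzyme so polarization drops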
pPAFAH inh: inhibitors of human plasma PAF acetylhydrolase (pPAFAH) | recombinant pPAFAH, FP-rhodamine probe fluorescence polarization | AID 463082 | inhibition, % at 3.39 µM | Q13093 | 1.5% of 330,000 active;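 active means inhibition above the mean inhibition across the screen plus 3 SD, cut at about 25% in these data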;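 further: inhibitors block binding of the rhodamine activity-based probe so polarization drops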
Target sequence (Q13093 whole entry, looked up): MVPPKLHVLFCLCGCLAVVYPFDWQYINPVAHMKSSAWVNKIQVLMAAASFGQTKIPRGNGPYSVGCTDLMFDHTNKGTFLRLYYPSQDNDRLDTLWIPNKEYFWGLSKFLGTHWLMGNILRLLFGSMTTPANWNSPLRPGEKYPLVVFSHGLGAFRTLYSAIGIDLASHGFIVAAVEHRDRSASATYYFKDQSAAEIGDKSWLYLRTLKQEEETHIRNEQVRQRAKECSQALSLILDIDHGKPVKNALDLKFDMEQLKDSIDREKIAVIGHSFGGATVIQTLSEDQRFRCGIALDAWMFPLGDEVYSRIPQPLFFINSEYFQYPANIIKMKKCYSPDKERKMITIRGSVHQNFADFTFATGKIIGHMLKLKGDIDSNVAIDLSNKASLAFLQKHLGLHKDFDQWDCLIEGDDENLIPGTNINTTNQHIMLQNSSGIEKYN
PAFAH1B3 inh: PAFAH1B3 (human) inhibition; Q15102; 0.28% of 340,000 active; inhibition, % at 3.39 µM; recombinant PAFAH1B3, FP-rhodamine probe, fluorescence polarization;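 active means inhibition above the screen-wide average of all tested compounds plus 3 SD, cut at about 25% in these data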
ARFGAP1 inhibitor: inhibitors of rat ARFGAP1; Q62848; Arfgap1-stimulated ARF1 GTP hydrolysis, GDP FP detection; inhibition, % at 16.5 µM; 0.26% of 360,000 active;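 active means inhibition above a per-plate limit, mean inhibition of low control wells plus 3 SD, cut at about 25% in these data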
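Assay system: purified rat His6-Arfgap1 residues 1-136 (GAP domain); Reagent: human Δ17 ARF1 bound to GTP; Dosing: 16.5 µM single point, 1.26% DMSO; Times: GTP hydrolysis reaction 2 h at 25 °C; Signal: FP, GDP Alexa 633 tracer displaced from anti-GDP antibody, 620/688 nm; Measure: % inhibition from polarization.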
PAFAH1B2 FP inh: PAFAH1B2 (human) inhibition. 1.2% of 340,000 active. inhibition, % at 3.39 µM. recombinant PAFAH1B2, FP-rhodamine activity probe, fluorescence polarization. AID 492953. P68402;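 active means inhibition above the mean of all tested compounds plus 3 SD, cut at about 24% in these data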
PAFAH2 confirm: PAFAH2 (human) inhibition, confirmed; shares compounds with PAFAH2 inh; recombinant PAFAH2, FP-rhodamine activity probe, fluorescence polarization; inhibition, % at 3.39 µM; 65% of 2,300 active;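 active means mean inhibition over three repeats above a set limit taken from the earlier primary screen, cut at about 30% in these data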;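 further: inhibitor blocks binding of rhodamine activity probe so polarization falls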
A number is an active result; n = inactive; x = not tested or not shown. Hits are enriched below; roughly 2.8% of the tested compounds scored in any of these assays.

SMILES	ASAP1 inh	PAFAH2 inh	pPAFAH inh	PAFAH1B3 inh	ARFGAP1 inhibitor	PAFAH1B2 FP inh	PAFAH2 confirm
Cc1ccc(NC(=O)COC(=O)c2ccco2)cc1	n	62	n	n	n	n	53
COc1ccc(/C=C/C(=O)OCC(=O)N2c3ccccc3CC2C)cc1 (centres undefined)	n	x	x	x	n	x	x
COc1cc(NC(=O)CN(c2cc(C)cc(C)c2)S(=O)(=O)c2c(C)noc2C)cc(OC)c1	n	n	n	n	n	n	x
CCOc1ncccc1C(=O)OC(C)C(=O)NC(=O)NC1CCCCC1 (centres undefined)	n	n	n	n	n	n	x
O=C(c1ccc(-c2cccc(C(F)(F)F)c2)o1)N1CCCC(C(F)(F)F)C1 (centres undefined)	n	33	n	n	n	n	n
CN(C)S(=O)(=O)c1cccc(C(=O)Nc2cc(S(=O)(=O)N3CCOCC3)ccc2O)c1	n	49.6	x	n	n	n	49.5
O=C(Nc1c2c(nn1-c1ccccc1)CS(=O)(=O)C2)c1ccccc1C(F)(F)F	n	n	n	n	n	n	x
OCC[C@@H]1C[C@H](O)[C@@H](O)[C@]2(OCc3cc(Cl)ccc32)O1	n	x	x	x	n	x	x
Cc1cc(NCC(=O)Nc2ccc(C)c(S(=O)(=O)N3CCOCC3)c2)ccc1Br	n	x	x	x	n	x	x
O=C(COC(=O)c1cc(Cl)ccc1[N+](=O)[O-])NCc1ccc(Cl)cc1Cl	n	30.0	n	n	n	n	n
O=C(Cc1ccc(S(=O)(=O)N2CCOCC2)s1)Nc1ccc2c(c1)CCC2	n	n	n	n	n	n	x
CCc1ccccc1OCC(=O)Nc1ccc(F)c(S(=O)(=O)N2CCOCC2)c1	n	n	x	n	n	n	x
Cc1ccc(NC(=O)COC(=O)c2ccco2)cc1C	n	77	n	n	n	n	59
N#CC1=C(SCC(=O)Nc2cccc3cccnc23)NC(=O)C(C#N)C12CCCCC2 (centres undefined)	n	38	n	n	n	n	n
CCOC(=O)C1CC2=C(CCCC2=O)N(Cc2ccccc2)C1=O (centres undefined)	n	n	x	n	n	n	x
CCN(CC)c1ccc(NC(=O)CSc2n[nH]c(-c3ccco3)n2)cc1	n	n	n	n	n	n	x
Cc1nc2ccc(S(=O)(=O)CCC(=O)NCc3ccc(Cl)cc3)cc2s1	n	x	x	x	n	x	x
O=C(NCCc1ccc(C(F)(F)F)cc1)C1CCC(=O)N(CCCc2ccccc2)C1 (centres undefined)	n	53.0	n	n	n	n	53.4
Cc1ccc(N2C(=O)CC(Sc3ccccc3C(=O)O)C2=O)cc1 (centres undefined)	n	91.9	n	n	n	n	n
Cc1ccc(C(=O)OCC(=O)NCc2cccs2)cc1	n	53	n	n	n	n	46
NS(=O)(=O)c1ccc(-c2ccc(/C=N/Nc3ccc(C(=O)O)cc3)o2)cc1	n	n	n	n	n	n	x
Cc1ccc(C)c(S(=O)(=O)N(C)c2ccc(OC(=O)C3CCN(C(=O)Nc4ccccc4)CC3)cc2)c1	n	32.1	x	n	n	n	n
COc1ccc(C(=O)OCC(=O)Nc2ccccc2)cc1[N+](=O)[O-]	n	71.0	n	n	n	n	72.8
CCc1cc(=O)oc2cc(OCC(=O)O)c(Cl)cc12	n	n	n	n	n	n	x
Cc1cc(C)n(-c2ccc(C(=O)OCC(=O)Nc3ccccc3F)cc2)n1	n	62	n	n	n	n	51
SMILES	ASAP1 inh	PAFAH2 inh	pPAFAH inh	PAFAH1B3 inh	ARFGAP1 inhibitor	PAFAH1B2 FP inh	PAFAH2 confirm
COc1cc2cc(C(=O)N/N=C/c3ccc(F)cc3)[nH]c2cc1OC	n	n	n	n	n	n	x
CCN(CC)S(=O)(=O)c1cccc(-c2n[nH]c(=S)n2Cc2ccccc2)c1	n	n	n	n	n	n	x
COc1ccccc1CNC(=O)COC(=O)c1ccc(C)s1	n	75.4	n	n	n	n	61.6
O=C(CC[C@H]1O[C@@H](n2cnc3c(NC(=O)c4ccccc4)ncnc32)[C@H](O)[C@@H]1O)NCCCN1CCCC1=O	n	x	x	x	n	x	x
O=C(c1cccnc1)N1CCN(S(=O)(=O)c2cccc(Cl)c2)CC1	n	n	x	n	n	n	x
Cc1ccc(C)c(OCC(=O)Nc2ccccc2C(=O)N2CCOCC2)c1	n	n	n	n	n	n	x
